ChEMBL document CHEMBL1128344 (J Med Chem, 1995)
pIC50: −log10 of the molar value.

Tests used:
[1] = molecular target: T1, Epidermal growth factor receptor (Homo sapiens, UniProt P00533); assay: Inhibition of EFGR tyrosine kinase from A431 cells; format: cell-based; settings: A-431
Procedure, shortened: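 Enzyme source was the native EGFR complex in plasma membrane vesicles shed from cultured A431 epidermoid carcinoma cells. Kinase activity was measured as ³²P incorporation from added [γ-³²P]ATP into a 6:3:1 random copolymer of glutamate, alanine and tyrosine.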

[2] = Inhibition of v-src from baculovirus culture
Procedure, shortened: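 pp60v-src from v-src baculovirus-infected insect cells, bound via monoclonal antibody to 0.65 μm latex beads. Activity was measured as ³²P incorporation from [γ-³²P]ATP into poly[(glu)4(tyr)1] substrate.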

[3] = molecular target: T1, Epidermal growth factor receptor; assay: Inhibitory concentration compound against EFGR tyrosine kinase obtained from plasma membrane vesicles from cultured A431 cells; format: cell-free, A-431
[4] = Inhibitory concentration of the against pp60v-src tyrosine kinase obtained from v-src baculovirus-infected insect cells

T1 sequence (P00533 whole entry): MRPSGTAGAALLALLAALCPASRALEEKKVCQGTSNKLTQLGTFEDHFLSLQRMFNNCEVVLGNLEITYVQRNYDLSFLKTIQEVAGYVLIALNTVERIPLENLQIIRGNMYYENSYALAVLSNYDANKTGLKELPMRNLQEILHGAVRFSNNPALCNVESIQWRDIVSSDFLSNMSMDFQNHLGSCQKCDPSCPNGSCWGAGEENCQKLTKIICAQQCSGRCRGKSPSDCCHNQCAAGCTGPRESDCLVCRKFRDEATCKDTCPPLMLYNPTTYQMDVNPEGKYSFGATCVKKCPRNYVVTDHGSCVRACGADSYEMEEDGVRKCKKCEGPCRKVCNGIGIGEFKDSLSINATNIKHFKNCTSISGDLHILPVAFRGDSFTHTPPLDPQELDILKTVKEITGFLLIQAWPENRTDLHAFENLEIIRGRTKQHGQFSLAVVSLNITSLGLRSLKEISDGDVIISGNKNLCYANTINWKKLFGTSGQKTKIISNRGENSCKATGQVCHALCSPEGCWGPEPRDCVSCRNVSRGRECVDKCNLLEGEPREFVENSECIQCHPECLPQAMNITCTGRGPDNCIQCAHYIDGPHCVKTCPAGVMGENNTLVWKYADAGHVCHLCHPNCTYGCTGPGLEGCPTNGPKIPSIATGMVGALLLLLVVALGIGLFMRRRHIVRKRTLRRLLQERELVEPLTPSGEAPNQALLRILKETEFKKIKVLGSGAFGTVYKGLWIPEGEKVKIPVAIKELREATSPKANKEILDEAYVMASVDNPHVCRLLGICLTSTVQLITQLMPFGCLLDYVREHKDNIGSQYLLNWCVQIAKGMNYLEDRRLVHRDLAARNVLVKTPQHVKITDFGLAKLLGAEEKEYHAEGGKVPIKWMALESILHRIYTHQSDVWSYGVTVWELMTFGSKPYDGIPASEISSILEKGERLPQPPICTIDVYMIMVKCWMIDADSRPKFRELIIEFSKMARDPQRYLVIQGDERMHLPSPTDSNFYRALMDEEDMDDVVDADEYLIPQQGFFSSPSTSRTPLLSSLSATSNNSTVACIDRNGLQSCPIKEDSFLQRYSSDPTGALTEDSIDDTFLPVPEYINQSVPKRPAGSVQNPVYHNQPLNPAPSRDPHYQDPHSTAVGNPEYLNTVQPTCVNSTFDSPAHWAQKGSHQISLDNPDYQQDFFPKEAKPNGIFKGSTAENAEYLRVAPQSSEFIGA

Row | Structure (SMILES) | pIC50 [3] | further results
1 | CN1C(=S)C(C(=O)c2ccco2)c2ccccc21 (configuration not stated) |  | FC50 [1]: > 100 µM; IC50 [2]: 10.8 µM
2 | CN(C)CCNC(=O)c1c(SSc2c(C(=O)NCCN(C)C)c3ccccc3n2C)n(C)c2ccccc12 | 4.76 | 
3 | CN1C(=S)C(C(=O)c2ccccc2)c2ccccc21 (configuration not stated) |  | FC50 [1]: > 100 µM
4 | CN(C)CCCn1c(SSc2c(C(=O)Nc3ccccc3)c3ccccc3n2CCCN(C)C)c(C(=O)Nc2ccccc2)c2ccccc21 |  | FC50 [1]: 26 µM; IC50 [2]: 5.6 µM
5 | CNC(=O)c1c(SSc2c(C(=O)NC)c3ccccc3n2C)n(C)c2ccccc12 | 5.74 | 
6 | COC(=O)c1cccc(NC(=O)c2c(SSc3c(C(=O)Nc4cccc(C(=O)OC)c4)c4ccccc4n3C)n(C)c3ccccc23)c1 | < 4.00 | 
7 | CN1C(=S)C(C(=O)c2ccc(C(=O)O)cc2)c2ccccc21 (configuration not stated) |  | FC50 [1]: 8.7 µM
8 | COC(=O)c1ccc(C(=O)C2C(=S)N(C)c3ccccc32)cc1 (configuration not stated) |  | FC50 [1]: > 100 µM
9 | Cn1c(SSc2c(C(=O)Nc3cccs3)c3ccccc3n2C)c(C(=O)Nc2cccs2)c2ccccc21 | < 4.00 | 
10 | Cc1c(SSc2c(C)c3ccccc3n2C)n(C)c2ccccc12 | < 4.00 | 
11 | O=C(Nc1ccccc1)c1c(SSc2[nH]c3ccccc3c2C(=O)Nc2ccccc2)[nH]c2ccccc12 | 4.00 | 
12 | COC(=O)c1ccc(NC(=O)c2c(SSc3c(C(=O)Nc4ccc(C(=O)OC)cc4)c4ccccc4n3C)n(C)c3ccccc23)cc1 | < 4.00 | 
13 | CN1C(=S)C(C(=O)Nc2ccccc2)c2ccccc21 (configuration not stated) |  | FC50 [1]: 1 µM; IC50 [2]: 10 µM
14 | CC1C(=S)N(C)c2ccccc21 (configuration not stated) |  | FC50 [1]: > 100 µM; IC50 [2]: > 100 µM
15 | Cn1c(SSc2c(C(=O)Nc3ccccc3)c3ccccc3n2C)c(C(=O)Nc2ccccc2)c2ccccc21 | 4.96 | pIC50 [4]: 5.49
16 | NC(Cc1c(SSc2[nH]c3ccccc3c2CC(N)C(=O)NCc2ccccc2)[nH]c2ccccc12)C(=O)NCc1ccccc1 (configuration not stated) | 5.48 | 

Row | Structure (SMILES) | pIC50 [3] | further results
17 | Cn1c(SSc2c(C(=O)c3ccccc3)c3ccccc3n2C)c(C(=O)c2ccccc2)c2ccccc21 | < 4.00 | 
18 | O=C(NCc1ccccc1)c1c(SSc2[nH]c3ccccc3c2C(=O)NCc2ccccc2)[nH]c2ccccc12 | 4.82 | 
19 | Cc1ccc(S(=O)(=O)c2c(SSc3[nH]c4ccccc4c3S(=O)(=O)c3ccc(C)cc3)[nH]c3ccccc23)cc1 | 4.54 | 
20 | Cn1c(SSc2c(C(=O)Nc3ccncc3)c3ccccc3n2C)c(C(=O)Nc2ccncc2)c2ccccc21 | < 4.00 | 
21 | CNC(=O)c1c(SSc2[nH]c3ccccc3c2C(=O)NC)[nH]c2ccccc12 | 5.21 | 
22 | Cn1c(SSc2c(C(=O)c3ccco3)c3ccccc3n2C)c(C(=O)c2ccco2)c2ccccc21 | 5.11 | 
23 | CC(=O)C1C(=S)N(C)c2ccccc21 (configuration not stated) |  | FC50 [1]: > 100 µM; IC50 [2]: > 50 µM
24 | Cn1c(SSc2c(C(=O)Nc3ccccn3)c3ccccc3n2C)c(C(=O)Nc2ccccn2)c2ccccc21 | 4.33 | 
25 | Cn1c(SSc2c(C(=O)Nc3ccccc3)c3cc(C(F)(F)F)ccc3n2C)c(C(=O)Nc2ccccc2)c2cc(C(F)(F)F)ccc21 |  | pIC50 [4]: 5.24
26 | Cn1c(SSc2c(C(=O)Nc3cccnc3)c3ccccc3n2C)c(C(=O)Nc2cccnc2)c2ccccc21 | < 4.00 | 
27 | Cn1c(SSc2c(C(=O)NCc3ccccc3)c3ccccc3n2C)c(C(=O)NCc2ccccc2)c2ccccc21 | 5.77 | 
28 | CN(C(=O)c1c(SSc2c(C(=O)N(C)c3ccccc3)c3ccccc3n2C)n(C)c2ccccc12)c1ccccc1 | < 4.00 | 
29 | c1ccc(-c2c(SSc3[nH]c4ccccc4c3-c3ccccc3)[nH]c3ccccc23)cc1 | 4.00 | 
30 | COC(=O)c1ccccc1NC(=O)c1c(SSc2c(C(=O)Nc3ccccc3C(=O)OC)c3ccccc3n2C)n(C)c2ccccc12 | < 4.00 | 
31 | CCn1c(SSc2c(C(=O)Nc3ccccc3)c3ccccc3n2CC)c(C(=O)Nc2ccccc2)c2ccccc21 | < 4.00 | 
